Screens (PubChem)
FLuc act counter: affects firefly luciferase, flagging false hits in luciferase stimulation screens. activation factor at 10 µM. 200,000 tested, under 10 active. ATPlite luciferase biochemical, luminescence, 10 min; 0 = ATP-free wells, 1 = DMSO control. AID 1027;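 active means luciferase activation factor, scaled between plate controls, of at least 2 with compound at 10 µM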
Target sequence (P08659 whole entry, looked up): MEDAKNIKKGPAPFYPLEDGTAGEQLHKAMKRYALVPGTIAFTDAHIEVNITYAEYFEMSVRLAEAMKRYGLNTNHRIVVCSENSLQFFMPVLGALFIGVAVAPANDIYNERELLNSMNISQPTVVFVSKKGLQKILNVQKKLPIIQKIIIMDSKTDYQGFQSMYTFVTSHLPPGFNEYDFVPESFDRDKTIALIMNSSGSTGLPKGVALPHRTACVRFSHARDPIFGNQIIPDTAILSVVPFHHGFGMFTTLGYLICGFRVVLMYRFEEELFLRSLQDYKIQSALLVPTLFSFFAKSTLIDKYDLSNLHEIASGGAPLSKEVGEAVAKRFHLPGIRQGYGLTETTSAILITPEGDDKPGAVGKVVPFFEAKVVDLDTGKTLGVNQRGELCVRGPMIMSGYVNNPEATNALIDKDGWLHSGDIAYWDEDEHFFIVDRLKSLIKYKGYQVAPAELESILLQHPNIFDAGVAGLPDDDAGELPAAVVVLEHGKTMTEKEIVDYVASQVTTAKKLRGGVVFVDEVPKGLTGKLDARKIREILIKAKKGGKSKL
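Material: Luciferase/luciferin reagent mix | Doses: Test compounds dosed from 2 mM stocks in 100% DMSO | Timing: 10 min incubation after luciferase reagent addition, room temperature | Measured by: Luminescence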
TRAIL sens C8: caspase-8 TRAIL sensitization. AID 624354. NB7+C8 cells + TRAIL, ATPlite viability luminescence. inhibition (viability loss, TRAIL sensitization), % at 10 µM. 1% of 360,000 active;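 active means compounds causing at least 50% loss of cell viability in the single-dose screen, relative to plate controls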
FLuc inh counter: counter-screen for luciferase assay inhibitors: firefly luciferase inhibition; ATPLite firefly luciferase biochemical luminescence, 10 min; inhibition, % at 10 µM; 1.5% of 200,000 active; AID 1006;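 active means inhibition above about 50% when tested at 10 µM, limit read from the data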
HSP90 refold inh: inhibitors of HSP90 luciferase refolding in rabbit reticulocyte lysate; luciferase refolding luminescence, 3 h; inhibition, % at 5.6 µM; 0.91% of 290,000 active;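 active means inhibition above the screen-wide mean plus 3 SD, computed separately per campaign, cut at about 16% in these data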;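 further: 0% = DMSO wells and 100% = 60 µM geldanamycin wells; inhibitors lower the luminescence because luciferase stays unfolded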
PPC-1+TRAIL kill: kills PPC-1 cancer cells in the presence of TRAIL; PPC-1 cells + TRAIL, ATPLite viability luminescence; 0.41% of 220,000 active; AID 1443; cell killing (% activity), % at 4 µM or 5 µM;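 active means cell killing above 50% in the first pass at 4 µM, then a duplicate retest at 5 µM averaging 50% or more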;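 further: plate controls were cells with TRAIL plus DMSO for no effect and medium-only wells lacking cells for full effect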
HSP90 confirm: confirmation of HSP90 inhibitors; shares compounds with HSP90 refold inh; rabbit reticulocyte lysate, luciferase refolding luminescence, 3 h; inhibition, % at 5.9 µM; 64% of 2,300 active; AID 1846; in the data active means inhibition above about 18%;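 further: 0% = vehicle wells and 100% = reference inhibitor wells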
luciferase ctr: counter-screen for HSP90 inhibitors: inhibitors of firefly luciferase; shares compounds with HSP90 refold inh; AID 1847; 48% of 2,300 active; inhibition, % at 5.9 µM; purified native firefly luciferase, luminescence;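 active means inhibition above the mean inhibition of all tested sample wells plus 3 SD, cut at about 10% in these data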;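 further: 0% = DMSO with luciferase and 100% = wells lacking luciferase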
An asterisk follows results filed as active; / = not tested or not shown. Shown are actives, neighbours in structure and some others; about 2% of the full set was active somewhere.

SMILES | FLuc act counter | TRAIL sens C8 | FLuc inh counter | HSP90 refold inh | PPC-1+TRAIL kill | HSP90 confirm | luciferase ctr
COc1ccc(N=Cc2oc3ccc4ccccc4c3c2O)cc1 | 0.7 | 27.7 | 26.2 | -0.2 | 1.3 | / | /
O=C(O)c1ccc(N/N=C/c2cc(Br)cs2)cc1 | / | 14.4 | / | 49.7* | / | 69.5* | 71.1*
CCOC(=O)c1csc(COc2ccc(OC)cc2)n1 | / | 5.7 | / | 20.3* | 9.6 | 51.9* | -13.1
Cc1c(C(=O)OCC(=O)c2ccc3c(c2)OCCO3)oc2ccccc12 | 0.8 | 15.6 | 24.2 | 2.6 | 14.9 | / | /
CC(C)(C)OC(=O)NCc1ccc(CNC(=O)c2[nH]cnc2C(=O)N[C@@H](Cc2ccccc2)C(=O)OCc2ccccc2)cc1 | / | 15.1 | / | 3.5 | / | / | /
CC(=O)Nc1cc(C(=O)OCC(=O)c2ccccc2)ccc1C | 0.8 | 3.1 | 17.3 | 24.3* | 12.6 | 59.7* | -16.6
CC1=C(C(=O)OCC(C)C)C(c2ccsc2)NC(=O)N1 (centres undefined) | 1.1 | -28.0 | -5.2 | 23.9* | 12.8 | 1.6 | -4.9
COc1ccc(C(=O)O)cc1S(=O)(=O)N1CCN(c2ccccn2)CC1 | / | -1.0 | / | 17.3* | / | -6.6 | -13.1
O=C(O)c1cccc2c1C(=O)c1ccc(-c3ccc(OC(F)(F)F)cc3)cc1S2(=O)=O | / | -1.4 | / | / | / | / | /
Nc1ccc2c(c1)C1(CCC2)NC(=O)NC1=O (centres undefined) | / | -2.2 | / | / | / | / | /
COc1cc(CNc2nccn3ccnc23)cc(OC)c1 | / | -0.5 | / | / | / | / | /
COCCn1c(SCC(=O)NC(=O)NC2CCCC2)nc2ccccc2c1=O | / | 7.2 | / | / | / | / | /
CN(C)c1ccc(/C=N/NC(=O)c2ccc3c(c2)OCO3)cc1 | / | 19.6 | / | -1.0 | / | / | /
O=C(N/N=C/C1CCCCC1)c1ccccn1 | 0.6 | -1.7 | 35.2 | 4.2 | 7.2 | / | /
COc1ccc(N=Nc2ccc3ccccc3c2)c(O)c1 | / | 47.4 | / | 29.8* | / | 53.4* | 54.8*
CC1CCCCC12NC(=O)N(CC(=O)NNC(=O)c1ccc(Br)cc1)C2=O (centres undefined) | / | -4.9 | / | / | / | / | /
COc1ccc2c(c1)c(/C=N/Nc1ccc(C(=O)O)cc1)c(C)n2C | / | -14.4 | / | 30.4* | -3.7 | 41.1* | 34.6*
Cc1nc(NC(=O)c2cccc(Cl)c2)sc1C(=O)N1CCCCC1 | 1 | -0.8 | -0.4 | 34.2* | / | 48.2* | -15.6
Cc1cc(NC2CCCC2)n2ncc(-c3ccccc3)c2n1 | / | 59.4* | / | 59.1* | / | 71.4* | 70.4*
COCCn1c(C)c(C)c2c(NCCc3ccccc3)ncnc21 | / | 27.8 | / | 59.6* | / | 62.9* | 62.8*
[O-]/[N+](=C\c1ccncc1)c1ccc(Br)cc1 | 0.9 | 11.7 | 14.0 | 30.9* | 9.5 | 97.3* | -9.6
CC(C)C(=O)N1CCC1(C)C(=O)Nc1ccccc1OC(F)F (centres undefined) | / | 0.0 | / | / | / | / | /
Cc1cccc(N2CCN(C(=O)NC(C)c3ccc(F)c(F)c3)CC2)c1C (centres undefined) | / | 7.5 | / | -2.3 | / | / | /
CCN(CC)c1ccc(C2C(C(=O)OC(C)C)C(=O)CC(C)(O)C2C(=O)OC(C)C)cc1 (centres undefined) | 1.1 | 10.6 | -8.4 | 31.6* | 2.6 | 2.3 | -1.7
CCCNC(=O)C1(C)CCCN(Cc2ccc(-c3ccccc3)cc2)C1 (centres undefined) | / | 4.1 | / | / | / | / | /
Cc1cc(NC2CCCC2)n2nc(C)c(-c3ccccc3)c2n1 | / | -1.0 | / | 0.1 | / | / | /
Cc1ccccc1C(=O)NC1CCN(CC(=O)Nc2ccc3c(c2)OCCO3)CC1 | 1 | 1.0 | 0.0 | 2.8 | 8.5 | / | /
Cc1cc2nc(-c3ccco3)c(Cc3ccccc3C(F)(F)F)n2c(C)c1Br | / | -1.6 | / | / | / | / | /
COc1ccc(OCc2cc(C(=O)O)c(C)o2)cc1 | / | / | / | 55.2* | 2.0 | 62.8* | 28.3*
CCN(CC)CCCN(C(=O)Cn1nnc(-c2ccc(OC)c(OC)c2)n1)C(C(=O)NC(C)(C)C)c1ccc(F)cc1 (centres undefined) | 1 | -7.2 | -4.1 | -3.4 | 16.7 | / | /
